Assay results reported in ChEMBL document CHEMBL1275263, “Synthesis and evaluation of stilbene derivatives as a potential imaging agent of amyloid plaques” (Bioorg Med Chem, 2010).

Experiments:
[1] = Binding affinity to amyloid beta (1 to 40)
How it was run: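 Aβ40 peptide in PBS (pH 7.4), brought to 200 final and shaken gently at 37 °C for 48 h to form fibrils, which were confirmed by ThT assay. Dye fluorescence was measured with the fibrils in PBS, with excitation and emission maxima determined by spectral scans. KD came from nonlinear regression fitting a one-site binding model, from 5 replicate experiments (N = 5).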

[2] = Binding to amyloid beta (1 to 40) fibrils assessed as fold increase in compound fluorescence at 30 uM by fluorescence assay relative to control

What does the source list for `CNc1ccc(/C=C/c2ccc(Br)cc2)cc1`?
Kd [1]: 1130 nM; Ratio [2]: 25.8

Which Kd [1] does the source give for `CNc1ccc(/C=C/c2cccc(OC)c2)cc1` here?
Its Kd is 17900 nM.

What about the Ratio [2] of the same molecule?
Its Ratio is 9.3.

Which Kd [1] does the source give for `CNc1ccc(-c2nc3ccccc3s2)cc1` here?
The Kd was 300 nM.

For `CN(CCO)c1ccc(/C=C/c2cccc(Br)c2)cc1`, which Kd [1] is on record?
The Kd was 2890 nM.

And the Ratio [2]?
The Ratio was 8.91.

With `Cc1ccc2c(c1)sc(-c1ccc(N(C)C)cc1)[n+]2C` [THIOFLAVIN T] as the molecule, how does the Kd [1] read?
The Kd was 2300 nM.

With `CN(CCO)c1ccc(/C=C/c2ccc(Br)cc2)cc1` as the molecule, how does the Kd [1] read?
Its Kd is 1840 nM.

And the Ratio [2]?
Its Ratio is 15.7.
